High-throughput results (PubChem)
pPAFAH inh – inhibitors of human plasma PAF acetylhydrolase (pPAFAH); recombinant pPAFAH, FP-rhodamine probe fluorescence polarization; 330,000 tested, 1.5% active; Q13093; inhibition, % at 3.39 µM;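 active = inhibition above the mean inhibition across the screen plus 3 SD, cut at about 25% in these data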;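 also: inhibitors block binding of the rhodamine activity-based probe so polarization drops; 0% = enzyme with DMSO and 100% = wells lacking pPAFAH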
PAFAH1B2 FP inh – inhibitors of human PAFAH1B2 | inhibition, % at 3.39 µM | P68402 | 340,000 tested, 1.2% active | recombinant PAFAH1B2, FP-rhodamine activity probe, fluorescence polarization | AID 492953;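 active = inhibition above the mean of all tested compounds plus 3 SD, cut at about 24% in these data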;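 also: 0% = enzyme with DMSO and 100% = wells lacking PAFAH1B2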
Target sequence (P68402 whole entry, looked up): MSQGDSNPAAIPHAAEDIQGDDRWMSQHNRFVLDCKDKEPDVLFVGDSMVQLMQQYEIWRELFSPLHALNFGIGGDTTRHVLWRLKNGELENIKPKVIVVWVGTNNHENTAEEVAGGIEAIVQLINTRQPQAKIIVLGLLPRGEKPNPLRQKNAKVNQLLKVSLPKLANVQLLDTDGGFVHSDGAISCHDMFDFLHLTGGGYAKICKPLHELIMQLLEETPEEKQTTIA
PAFAH1B3 inh – inhibitors of human PAFAH1B3 | recombinant PAFAH1B3, FP-rhodamine probe, fluorescence polarization | 340,000 tested, 0.28% active | Q15102 | inhibition, % at 3.39 µM;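 active = inhibition above the screen-wide average of all tested compounds plus 3 SD, cut at about 25% in these data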;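 also: 0% = enzyme with DMSO only and 100% = wells lacking PAFAH1B3 protein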
Target sequence (Q15102 whole entry, looked up): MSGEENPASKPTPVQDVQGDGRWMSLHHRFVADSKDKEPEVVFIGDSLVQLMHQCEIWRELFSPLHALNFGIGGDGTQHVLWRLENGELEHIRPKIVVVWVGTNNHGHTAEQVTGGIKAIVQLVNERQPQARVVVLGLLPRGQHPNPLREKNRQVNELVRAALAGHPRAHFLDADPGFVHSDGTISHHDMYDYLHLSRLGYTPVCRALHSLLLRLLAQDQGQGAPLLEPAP
ASAP1 inh – blocks human ASAP1-stimulated Arf1 GTP hydrolysis | 360,000 tested, 0.19% active | Q9ULH1 | inhibition, % at 16.5 µM | AID 624377 | GDP FP detection; in the data active = inhibition above about 25%;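 also: 0% = vehicle with enzyme and substrate and 100% = no enzyme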
PAFAH2 inh – inhibitors of human PAFAH2; recombinant PAFAH2, FP-rhodamine activity probe, fluorescence polarization; AID 492956; Q99487; 340,000 tested, 0.99% active; inhibition, % at 3.39 µM;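 active = inhibition above the mean over all tested compounds plus 3 SD, cut at about 30% in these data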;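 also: inhibitors block probe labeling of enzyme so polarization drops; 0% = enzyme with DMSO and 100% = wells lacking PAFAH2 protein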
ARFGAP1 inh – inhibits rat ARF GTPase activating protein 1; Q62848; Arfgap1-stimulated ARF1 GTP hydrolysis, GDP FP detection; 360,000 tested, 0.26% active; inhibition, % at 16.5 µM;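 active = inhibition above a per-plate limit, mean inhibition of low control wells plus 3 SD, cut at about 25% in these data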;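 also: 0% = DMSO wells with enzyme and 100% = wells lacking Arfgap1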
Target sequence (Q62848 1-136 limits assumed): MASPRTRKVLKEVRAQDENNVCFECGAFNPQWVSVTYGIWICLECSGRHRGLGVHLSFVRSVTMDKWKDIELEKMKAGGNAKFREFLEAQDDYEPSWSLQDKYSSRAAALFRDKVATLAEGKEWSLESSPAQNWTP
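Replicates: Single well per compound | Assay system: Truncated rat Arfgap1 GAP domain | Control set: No-Arfgap1 wells (100%) versus DMSO full-reaction wells (0%) | Times: Enzyme reaction 120 min at 25 °C after 20 min preincubation | Reagent: Human ARF1(Δ1-17)-GTP substrate | Measured by: Tracer-displacement fluorescence polarization with EDTA stop, 620/688 nm | Measure: Percent inhibition of Arfgap1-stimulated GTP hydrolysis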
PAFAH2 confirm – confirmation of human PAFAH2 inhibitors; shares compounds with PAFAH2 inh; recombinant PAFAH2, FP-rhodamine activity probe, fluorescence polarization; inhibition, % at 3.39 µM; 2,300 tested, 65% active; AID 493030;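 active = mean inhibition over three repeats above a set limit taken from the earlier primary screen, cut at about 30% in these data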;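 also: inhibitor blocks binding of rhodamine activity probe so polarization falls; 0% = enzyme with DMSO and 100% = wells lacking PAFAH2 protein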
* = called active by the depositor; nt = no result given. An excerpt weighted towards active compounds, which were near 2.7% of everything screened.

SMILES	pPAFAH inh	PAFAH1B2 FP inh	PAFAH1B3 inh	ASAP1 inh	PAFAH2 inh	ARFGAP1 inh	PAFAH2 confirm
CC(C)(C)OC(=O)C[C@H]1C/C=C\C[C@@H](CC(=O)N[C@H](CO)Cc2ccccc2)C(=O)NC[C@H](c2ccccc2)OC1=O	3	10	0	-3	52*	-11	8
Cc1ccc2c(c1)c1c(n2CC(O)CN2CCOCC2)CCCC1 (stereo not drawn)	8	nt	nt	nt	nt	nt	nt
Cc1cccc(NC(=O)COC(=O)c2n[nH]c3ccccc23)c1C	-5	-1	4	0	59*	0	46*
CCc1ccc(-n2c(C)cc(/C=N/NC(=O)OC)c2C)cc1	12	-4	8	-7	-3	-6	nt
COc1ccccc1/C=C/C(=O)Nc1ccc(S(=O)(=O)Nc2cc(C)on2)cc1	-6	1	-4	-11	-11	5	nt
O=C(COC(=O)CCCN1C(=O)c2cccc3cccc(c23)C1=O)Nc1cccc(C(F)(F)F)c1	2	-11	-9	-8	36*	1	33*
C=CCN1C(=O)/C(=C2/Sc3ccccc3N2CCCS(=O)(=O)O)SC1=S	25*	14	16	0	34*	-9	22
COc1cc2c(cc1OC)-c1cc(NCc3ccccn3)nc(=O)n1CC2	9	-4	2	7	31*	0	16
CNc1ccc(C(=O)OCC(=O)Nc2ccnn2C(C)C)cc1[N+](=O)[O-]	2	4	3	-2	60*	2	46*
CC(=O)Nc1ccc(S(=O)(=O)NCC2CCN(C(=O)C(=O)c3cccs3)CC2)cc1	nt	nt	nt	-11	nt	9	nt
Brc1ccc(CN2CCCc3nc(-c4ccccc4)ccc32)cc1	nt	nt	nt	2	nt	-2	nt
Nc1c(Cl)cc(-c2csc(NCCc3nc4cc(Cl)c(Cl)cc4n3CCCO)n2)cc1Cl	-4	6	9	-5	-1	13	nt
C/C(=N/OC(=O)CC(C)C)c1cc(-c2ccc(Cl)cc2)no1	8	0	9	0	57*	-7	45*
Cc1ccc(S(=O)(=O)N2CC(C(=O)O)=CC[C@H]2c2ccc3c(c2)OCO3)cc1	1	7	4	-17	3	-7	nt
CC(C)c1[nH]nc2c1C(c1ccc(F)cc1)N(Cc1ccccc1)C2=O (stereo not drawn)	nt	nt	nt	-12	nt	12	nt
COCCN(C(=S)Nc1c(C)cc(C)cc1C)C(C)c1cccs1 (stereo not drawn)	7	2	5	-8	31*	8	28
N#Cc1ccc(NC(=O)COC(=O)c2cccnc2Cl)cc1	8	6	0	-17	43*	3	36*
COC(=O)C1=C(C)N(C)C(=NCc2ccc(C(F)(F)F)cc2)NC1c1cccc(Cl)c1 (stereo not drawn)	nt	nt	nt	6	nt	1	nt
O=S1(=O)CCOC[C@H](Cc2ccccc2)N1Cc1cccc(F)c1	3	5	3	10	3	-15	nt
Cc1cc(N2CCN(S(C)(=O)=O)C[C@@H]2C)ccc1N1CCN(Cc2ccccc2)[C@@H](C)C1	nt	nt	nt	-5	nt	-12	nt
Cc1cc(C)c(NC(=O)COC(=O)C23CC4CC(CC(O)(C4)C2)C3)c(Cl)c1	18	6	5	-8	47*	-4	34*
O=C(NN1C(=O)c2ccccc2C1=O)C1C2CCCCC21 (stereo not drawn)	1	2	5	-5	2	-2	nt
CN(C)S(=O)(=O)c1cccc(COC(=O)c2ccc3c(c2)OCO3)c1	8	3	3	1	31*	0	25
CC(C)(C)OC(=O)C[C@@H]1C/C=C\C[C@@H](CC(=O)N[C@H](CO)Cc2ccccc2)C(=O)NC[C@H](c2ccccc2)OC1=O	-1	4	3	-9	1	-4	nt
COc1ccccc1CNC(=O)COC(=O)c1ccc(NC(N)=O)cc1	0	2	-3	9	56*	0	52*
SMILES	pPAFAH inh	PAFAH1B2 FP inh	PAFAH1B3 inh	ASAP1 inh	PAFAH2 inh	ARFGAP1 inh	PAFAH2 confirm
COc1cc(OC)cc(C(=O)OCC(=O)NC(C)CCc2ccccc2)c1 (stereo not drawn)	4	6	-2	9	-2	4	nt
O=C(CC12CC3CC(CC(C3)C1)C2)NCC(=O)N1CCc2ccccc2C1	10	12	9	4	81*	2	71*
Cc1cccc(C(=O)OCC(=O)Nc2ccc3c(c2)OCCO3)c1	5	4	5	-20	61*	-1	58*
CN(C(=O)COC(=O)c1cncc(Br)c1)C1CCCCC1	2	6	2	9	9	5	nt
CC(CCc1ccccc1)NC(=O)COC(=O)c1cccs1 (stereo not drawn)	10	5	3	-15	60*	-5	44*
Cc1cc(-c2cccc([N+](=O)[O-])c2)nc2ccc3ccccc3c12	-1	-3	0	10	3	1	nt
CCOC(=O)CCCCCC(=O)Nc1ccc2c(c1)C(=O)N([C@H](C)CO)C[C@@H](C)[C@@H](CN(C)S(=O)(=O)c1ccc(C)cc1)OCCCC[C@H](C)O2	nt	nt	nt	-2	nt	1	nt
COc1ccc(/C=C/C(=O)OCC(=O)NC2CCCC(C)C2C)cc1S(=O)(=O)N1CCOCC1 (stereo not drawn)	0	2	-1	7	67*	0	75*
CCN(CC)c1ccc(/C=C(\C#N)C(N)=O)cc1	nt	2	9	18	4	17	nt
Cc1ccc(NC(=O)COC(=O)c2ccccc2Cl)cc1S(=O)(=O)N(C)C	2	-1	1	6	58*	1	39*
Cc1ccc(C)c(SCC(=O)NNC(=O)c2csc(N3CCOCC3)n2)c1	-1	3	1	3	30*	11	31*
C[C@H](CO)N1C[C@H](C)[C@@H](CN(C)C(=O)Nc2ccc(C(F)(F)F)cc2)Oc2c(NC(=O)c3ccncc3)cccc2C1=O	-1	20	10	-2	18	3	nt
Cc1ccc(S(=O)(=O)N(C)C)cc1NC(=O)COC(=O)c1ccc2c(c1)OCO2	0	2	-3	-4	60*	14	52*
O=C(OCC(=O)c1ccc(Br)s1)c1ccc(O)cc1	19	5	4	1	66*	18	61*
COC(=O)c1cc2c(c3c4cc(OC)ccc4n(S(=O)(=O)c4ccc(F)cc4)c13)C(=O)N(Cc1ccccc1)C2	nt	nt	nt	-16	nt	-4	nt
Cc1cc([N+](=O)[O-])nn1Cc1ccc(C(=O)N/N=C/c2ccc(F)cc2)cc1	2	1	8	-6	3	8	nt
COC(=O)Cc1nnn2c1[C@H](C)[C@@H](OC)c1ccc(C(F)(F)F)cc1-2	nt	nt	nt	-6	nt	5	nt
Cc1ccc(C(=O)OCC(=O)NC2CC2)cc1S(=O)(=O)N1CCOCC1	12	-5	4	-3	51*	2	32*
O=C(Nc1ccc(-c2csc(Nc3ccccc3)n2)cc1)c1cc([N+](=O)[O-])cc(C(F)(F)F)c1	2	23	22	16	50*	14	-8
COc1cc(/C=C/C(=O)OCC(=O)Nc2ccc3c(c2)OCCO3)ccc1OCC#N	-4	-2	4	12	42*	23	51*
COc1ccc(/C=C/C(=O)OCC(=O)NC2CCCC2)c(OC)c1	23	3	4	-3	86*	-16	85*
O=C(OCc1ccccc1Cl)c1cccnc1Cl	10	4	-1	0	0	-3	nt
